# High-throughput results from PubChem.
# A selection: hits, their analogues and other compounds. The true share with any hit is near 4.1%.
# APP 5'UTR act = activators of APP 5'UTR luciferase reporter, primary screen, SH-SY5Y cells. SH-SY5Y APP 5'UTR luciferase reporter, luminescence; zero percent = DMSO vehicle wells. activation, % at 2 µM. actives 1% (n = 190,000);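 active means activation above a set limit, based on mean plus 3 SD of controls, cut at about 140% in these data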
# STAT1 activator = STAT1 signaling activators, primary screen, cell-based, HTS, luciferase reporter | NIH 3T3 STAT1-luciferase reporter, IFN-gamma, luminescence; 100% = IFN-gamma alone, no compound | activation (% of control), % at 5.5 µM | actives 2.6% (n = 200,000);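 active means activation above the screen-wide mean activation plus 3 SD, cut at about 130% in these data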;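 further: raw ratio to IFN-gamma control signal so 100% means no change and 0% no light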
# FLuc inh counter = firefly luciferase enzyme inhibitors, primary screen, artefact control for luciferase-based inhibitor screens, biochemical, luminescence, ATPLite; Luciferin 4-monooxygenase (Photinus pyralis), P08659; 10 min; inhibition, % at 10 µM; actives 1.5% (n = 200,000); AID 1006, 2008;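 active means inhibition above about 50% when tested at 10 µM, limit read from the data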
# Target sequence (P08659 whole entry, looked up): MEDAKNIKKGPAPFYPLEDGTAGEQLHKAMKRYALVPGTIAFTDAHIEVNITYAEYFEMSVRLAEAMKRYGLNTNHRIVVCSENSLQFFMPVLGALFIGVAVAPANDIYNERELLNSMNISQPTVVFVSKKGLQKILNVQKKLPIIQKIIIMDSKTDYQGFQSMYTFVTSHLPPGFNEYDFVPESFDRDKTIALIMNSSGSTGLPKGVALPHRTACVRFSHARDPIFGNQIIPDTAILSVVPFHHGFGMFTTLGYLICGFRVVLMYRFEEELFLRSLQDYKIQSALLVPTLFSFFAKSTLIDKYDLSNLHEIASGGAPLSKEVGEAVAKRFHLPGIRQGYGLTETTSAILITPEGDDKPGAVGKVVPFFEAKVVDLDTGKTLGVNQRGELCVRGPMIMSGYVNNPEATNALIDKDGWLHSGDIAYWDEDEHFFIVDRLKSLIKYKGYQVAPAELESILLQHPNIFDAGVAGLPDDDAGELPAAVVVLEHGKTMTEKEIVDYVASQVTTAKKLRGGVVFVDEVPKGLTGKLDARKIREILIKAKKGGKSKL
# FLuc stim CS = FLuc activators, initial screening, artefact control for FLuc-dependent activation tests, biochemical, ATPlite luminescence; Luciferin 4-monooxygenase (Photinus pyralis), P08659; ATPlite luciferase biochemical, 10 min; 0 = ATP-free wells, 1 = DMSO control; activation factor at 10 µM; 200,000 tested, under 10 active;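 active means luciferase activation factor, scaled between plate controls, of at least 2 with compound at 10 µM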
#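 Assay system – cell-free luciferase reagent · Medium – PBS-based ATP solution · Dosing – test compounds dosed from 2 mM stocks in 100% DMSO · Timing – 10 min, room temperature · Technique – light output (luminescence) · Measure – luminescence gain marking luciferase activators · Controls – No-ATP low control, compound-free enzyme-plus-ATP high control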
# NF-kB neuron act = activators of NF-kB expression in neurons, primary screen, cell-based, HTS. AID 1239, 2008. actives 1.6% (n = 190,000). human neuronal cells, NF-kB reporter expression; hits give high values. fold change at 12.5 µM; in the data active means fold change above about 3.3
# An asterisk follows results filed as active; . = no result shown.
SMILES,APP 5'UTR act,STAT1 activator,FLuc inh counter,FLuc stim CS,NF-kB neuron act
Cc1cc(C(=O)NCC(C)C)c2ccccc2n1,7,96,60*,0.4,0.93
Cc1ccc(OCC(=O)NCc2ccccn2)c(Br)c1,30,141*,8,0.9,2.1
CC(C)NC(=O)C1(O)c2ccccc2NC(=O)N1c1ccc(Cl)c(Cl)c1 (stereo not drawn),-25,87,-7,1.1,0.84
COc1cc(C=O)ccc1OCCCOc1ccccc1C(=O)O,127,148*,-1,1,1.5
Cc1cc(C2C(=O)C(C(=O)c3ccc(Cl)cc3)C(=O)CC2(C)C)on1 (stereo not drawn),13,97,-8,1.1,1.1
CCCCNC(=O)C1CC(c2cccc([N+](=O)[O-])c2)=NO1 (stereo not drawn),50,140*,-6,1.1,3.5*
COc1ccc(OC)c(-c2csc(NC(=O)c3ccc(OCC4CCCO4)cc3)n2)c1 (stereo not drawn),44,102,39,0.6,0.61
Cc1ccc(C(=O)OCC(=O)c2ccc(Cl)s2)s1,-2,131*,41,0.6,2.1
COc1cc(C2Nc3ccccc3C(=O)N2c2ccc(Cl)cc2)c(Cl)cc1OCC(=O)O (stereo not drawn),105,138*,-3,1,2.9
CCn1ccc(C(=O)N2CCOCC2)n1,11,108,-4,1,1.3
Cc1ccccc1-c1cc2c(nn1)-c1ccccc1C2=O,17,88,77*,0.2,0.96
Fc1ccccc1-c1nc(-c2ccccc2)no1,157*,130*,60*,0.4,6.5*
Cc1ccc(C(=O)NC2CCc3ccccc3C2=O)cc1 (stereo not drawn),156*,141*,62*,0.4,3.9*
N#Cc1cc2c(nc1SCc1ccccc1)CCC2,1,102,-5,1,1
O=C(C(=O)N1CCCC1CO)N1CCCC1CO (stereo not drawn),-12,105,1,1,0.9
COC(=O)c1sc(NC(=O)/C=C/c2ccc(C)cc2)nc1C,30,104,0,1,1.2
Cc1ccc2nc(CSc3nc(C)ccc3C#N)[nH]c2c1,93,139*,65*,0.4,1.7
Cc1occc1C(=O)N/N=C/C=C/c1ccccc1[N+](=O)[O-],8,114,4,1,1.3
Cc1ccc(OCc2nc3ccccc3[nH]2)cc1,164*,147*,88*,0.1,1.1
COc1nc(-c2ccccc2)ccc1-c1noc(-c2ccco2)n1,10,145*,-2,1,3.7*
O=C(COc1ccccc1[N+](=O)[O-])Nc1cccnc1,-1,123,21,0.8,1.9
CCN(CC(=O)Nc1ccccc1OC)CC(=O)Nc1sccc1C#N,11,100,-3,1,1.1
COc1ccc2nc(NC(=O)C3CCCO3)sc2c1 (stereo not drawn),138*,150*,33,0.7,3.5*
Cc1nc2cc(NC(=O)N3c4ccccc4CC3C)ccc2o1 (stereo not drawn),95,146*,62*,0.4,1.4
COc1ccc(NC(=O)c2c(Cl)nc3ccccn23)cc1,45,134*,11,0.9,1
SMILES,APP 5'UTR act,STAT1 activator,FLuc inh counter,FLuc stim CS,NF-kB neuron act
CC1(C)Cc2ccccc2C(Nn2cnnc2)=N1,-7,97,-8,1.1,0.98
CC(=O)c1cccc(Nc2nc(=O)c3cccnc3s2)c1,-13,103,-6,1.1,3.4*
Cc1ccc(C(=O)Nc2cnc3ccccc3c2)cc1,-31,16,89*,0.1,0.71
O=C(NNC(=O)c1ccccc1Br)c1ccc(Cl)cc1,1,108,10,0.9,1.6
Cc1cc(/C=C2\SC(N)=NC2=O)c(C)n1-c1ccccc1,.,128,83*,0.2,1.4
CCCNC(=O)CSc1nnc(C)s1,-2,101,4,1,1.4
C=C(C)CNC(=S)NNC(=O)c1ccc(Br)cc1,3,101,-6,1.1,1.3
CCOc1ccc(-c2cc(N3C(=O)Nc4ccccc4N3O)on2)cc1,13,88,76*,0.2,1.2
C/C(=N\Nc1ncc(Cl)cc1Cl)c1ccc(OC(F)F)cc1,60,122,-4,1,4.5*
CCOc1ccc(N(CC(=O)NC(C(C)C)C(C)C)S(=O)(=O)c2ccc(OC)c(OC)c2)cc1,-17,95,-4,1,1.1
O=[N+]([O-])c1ccc(/C=C/c2ccc3ccccc3n2)cc1,165*,51,76*,0.2,5.2*
COc1ccc(OC)c(Nc2ncnc3c2cnn3-c2ccccc2)c1,14,107,-3,1,1.7
Cc1ccc(/C=c2\sc3n(c2=O)CN(c2ccc(Br)cc2)CN=3)o1,-8,103,0,1,1.1
COc1ccccc1Oc1ccc(N/C=C/C(=O)C(C)(C)C)cc1,-14,106,-5,1,1.3
CC1=NC(=O)C(N=Nc2cccc3ccccc23)N1c1ccccc1 (stereo not drawn),-9,96,.,.,.
CCOc1ccccc1C(=O)N[C@H](C(=O)OCc1cc([N+](=O)[O-])cc2c1OCOC2)C(C)C,6,89,-10,1.1,0.44
Cc1csc(NC(=O)c2cc3c(s2)-c2ccccc2OC3)n1,112,139*,6,0.9,2
CCOc1ccc2c(c1)sc(=NC(=O)C1CC1)n2C,56,150*,37,0.6,3
c1cc(-c2nnc(-c3ccncc3)o2)ccn1,17,103,-4,1,1.2
Cc1cc(C)nc(N/N=C/c2ccc3c(c2)OCCO3)n1,20,107,20,0.8,0.79
c1ccc(-c2csc(Nc3cccnc3)n2)cc1,53,136*,8,0.9,1.1
O=C(NC1CCCCCCC1)NC1CCCCC1,12,132*,4,1,2.7
CCOC(=O)c1sc(NC(C)=O)cc1C,10,98,-2,1,1
c1ccc(CCNc2ccccc2)cc1,.,.,-5,1.1,.
CC(C)=CC(=O)Nc1nnc(C(C)C)s1,100,145*,-3,1,2.7
CC(=O)Nc1ccc2nc(-c3ccc(Br)o3)[nH]c2c1,72,133*,34,0.7,1.5
Cc1ccc(-c2cn3cccnc3n2)cc1,48,125,66*,0.3,2.1
CC(C)(C)c1ccc(OCC(=O)N2CCCCCC2)c(Br)c1,19,134*,0,1,1
Cc1c(NS(=O)(=O)c2ccc3c(c2)CCN3C(=O)C2CC2)c(=O)n(-c2ccccc2)n1C,7,101,0,1,0.82
C=CCOc1ccc(C=Nc2ccc(Cl)cc2)c(O)c1,-9,99,0,1,1
